Measured values reported in ChEMBL document CHEMBL1157245, “Bromophenols coupled with methyl gamma-ureidobutyrate and bromophenol sulfates from the red alga Rhodomela confervoides” (J Nat Prod, 2006).

Each molecule was assayed on HCT-8 (assay: Cytotoxicity against human HCT8 cells after 96 hrs by MTT assay). Conditions: HCT-8, 96 h.
Assay type: functional, cell-based
Method in brief: (§1)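 Cell lines from ATCC, grown in RPMI 1640 with 10% FBS plus penicillin/streptomycin at 37 °C, 5% CO2. Seeded at 1200 cells/well; compounds added 24 h later at five concentrations from DMSO stocks (final DMSO 0.1%), triplicate wells.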
Molecule O=S(=O)(O)OCCc1cc(O)c(O)c(Br)c1 has an IC50 of 18.8 µM.
In the case of COC(=O)CCCN(Cc1cc(O)c(O)c(Br)c1Br)C(=O)NCc1cc(O)c(O)c(Br)c1Br, the IC50 is reported as over 10 mg/L.
Work on O=S(=O)(O)OCCc1cc(O)c(O)c(Br)c1Cc1cc(O)c(O)c(Br)c1Br yielded an IC50 of 12.1 µM.
O=c1[nH]cc(F)c(=O)[nH]1 [FLUOROURACIL] was tested, and the IC50 was 4.2 µM.
Molecule O=S(=O)(O)OCCc1cc(O)c(O)c(Br)c1Br has an IC50 of 14.6 µM.
COC(=O)CCCNC(=O)NCc1cc(O)c(O)c(Br)c1Br gave an IC50 of over 10 mg/L.
Molecule COC(=O)CCCNC(=O)N(Cc1cc(O)c(O)c(Br)c1Br)Cc1cc(O)c(O)c(Br)c1Cc1cc(O)c(O)c(Br)c1Br has an IC50 of over 10 mg/L.
For COC(=O)CCCNC(=O)NCc1cc(O)c(O)c(Br)c1Cc1cc(O)c(O)c(Br)c1Br, the IC50 was over 10 mg/L.
Work on OCCc1cc(O)c(O)c(Br)c1Br yielded an IC50 of 15.4 µM.

The molecules below were run on BGC-823 (assay: Cytotoxicity against human BGC823 cells after 96 hrs by MTT assay). Conditions: BGC-823, 96 h.
Assay type: functional, cell-based
Method in brief: as §1
O=S(=O)(O)OCCc1cc(O)c(O)c(Br)c1 showed an IC50 of 19.1 µM.
Work on COC(=O)CCCN(Cc1cc(O)c(O)c(Br)c1Br)C(=O)NCc1cc(O)c(O)c(Br)c1Br yielded an IC50 of over 10 mg/L.
O=S(=O)(O)OCCc1cc(O)c(O)c(Br)c1Cc1cc(O)c(O)c(Br)c1Br showed an IC50 of 15.1 µM.
O=c1[nH]cc(F)c(=O)[nH]1 [FLUOROURACIL] was tested, and the IC50 was 5.4 µM.
O=S(=O)(O)OCCc1cc(O)c(O)c(Br)c1Br was tested, and the IC50 was 14 µM.
In the case of COC(=O)CCCNC(=O)NCc1cc(O)c(O)c(Br)c1Br, the IC50 is reported as over 10 mg/L.
For COC(=O)CCCNC(=O)N(Cc1cc(O)c(O)c(Br)c1Br)Cc1cc(O)c(O)c(Br)c1Cc1cc(O)c(O)c(Br)c1Br, the IC50 was over 10 mg/L.
COC(=O)CCCNC(=O)NCc1cc(O)c(O)c(Br)c1Cc1cc(O)c(O)c(Br)c1Br was tested, and the IC50 was over 10 mg/L.
Work on OCCc1cc(O)c(O)c(Br)c1Br yielded an IC50 of 20.2 µM.

The molecules below were run on A2780 (assay: Cytotoxicity against human A2780 cells after 96 hrs by MTT assay). Conditions: A2780, 96 h.
Assay type: functional, cell-based
Method in brief: as §1
O=S(=O)(O)OCCc1cc(O)c(O)c(Br)c1 showed an IC50 of 20.8 µM.
Molecule COC(=O)CCCN(Cc1cc(O)c(O)c(Br)c1Br)C(=O)NCc1cc(O)c(O)c(Br)c1Br has an IC50 of over 10 mg/L.
O=S(=O)(O)OCCc1cc(O)c(O)c(Br)c1Cc1cc(O)c(O)c(Br)c1Br was tested, and the IC50 was over 16.9 µM.
For O=c1[nH]cc(F)c(=O)[nH]1 [FLUOROURACIL], the IC50 was 5 µM.
Molecule O=S(=O)(O)OCCc1cc(O)c(O)c(Br)c1Br has an IC50 of 9.4 µM.
Molecule COC(=O)CCCNC(=O)NCc1cc(O)c(O)c(Br)c1Br has an IC50 of over 10 mg/L.
With COC(=O)CCCNC(=O)N(Cc1cc(O)c(O)c(Br)c1Br)Cc1cc(O)c(O)c(Br)c1Cc1cc(O)c(O)c(Br)c1Br the IC50 was over 10 mg/L.
COC(=O)CCCNC(=O)NCc1cc(O)c(O)c(Br)c1Cc1cc(O)c(O)c(Br)c1Br showed an IC50 of over 10 mg/L.
With OCCc1cc(O)c(O)c(Br)c1Br the IC50 was 19.9 µM.

These molecules were tested on A549 (assay: Cytotoxicity against human A549 cells after 96 hrs by MTT assay). Conditions: A549, 96 h.
Assay type: functional, cell-based
Method in brief: as §1
O=S(=O)(O)OCCc1cc(O)c(O)c(Br)c1 was tested, and the IC50 was 18.5 µM.
Work on COC(=O)CCCN(Cc1cc(O)c(O)c(Br)c1Br)C(=O)NCc1cc(O)c(O)c(Br)c1Br yielded an IC50 of over 10 mg/L.
O=S(=O)(O)OCCc1cc(O)c(O)c(Br)c1Cc1cc(O)c(O)c(Br)c1Br showed an IC50 of 14.5 µM.
O=c1[nH]cc(F)c(=O)[nH]1 [FLUOROURACIL] gave an IC50 of 1.4 µM.
Molecule O=S(=O)(O)OCCc1cc(O)c(O)c(Br)c1Br has an IC50 of 14.7 µM.
COC(=O)CCCNC(=O)NCc1cc(O)c(O)c(Br)c1Br was tested, and the IC50 was over 10 mg/L.
COC(=O)CCCNC(=O)N(Cc1cc(O)c(O)c(Br)c1Br)Cc1cc(O)c(O)c(Br)c1Cc1cc(O)c(O)c(Br)c1Br showed an IC50 of over 10 mg/L.
COC(=O)CCCNC(=O)NCc1cc(O)c(O)c(Br)c1Cc1cc(O)c(O)c(Br)c1Br was tested, and the IC50 was over 10 mg/L.
OCCc1cc(O)c(O)c(Br)c1Br gave an IC50 of 19.7 µM.

What follows are molecules tested on Bel-7402 (assay: Cytotoxicity against human BEL-7402 cells after 96 hrs by MTT assay). Conditions: Bel-7402, 96 h.
Assay type: functional, cell-based
Method in brief: as §1
Work on O=S(=O)(O)OCCc1cc(O)c(O)c(Br)c1 yielded an IC50 of 20.4 µM.
COC(=O)CCCN(Cc1cc(O)c(O)c(Br)c1Br)C(=O)NCc1cc(O)c(O)c(Br)c1Br was tested, and the IC50 was over 10 mg/L.
O=S(=O)(O)OCCc1cc(O)c(O)c(Br)c1Cc1cc(O)c(O)c(Br)c1Br showed an IC50 of 13.5 µM.
For O=c1[nH]cc(F)c(=O)[nH]1 [FLUOROURACIL], the IC50 was 4.2 µM.
With O=S(=O)(O)OCCc1cc(O)c(O)c(Br)c1Br the IC50 was 14.8 µM.
For COC(=O)CCCNC(=O)NCc1cc(O)c(O)c(Br)c1Br, the IC50 was over 10 mg/L.
With COC(=O)CCCNC(=O)N(Cc1cc(O)c(O)c(Br)c1Br)Cc1cc(O)c(O)c(Br)c1Cc1cc(O)c(O)c(Br)c1Br the IC50 was over 10 mg/L.
With COC(=O)CCCNC(=O)NCc1cc(O)c(O)c(Br)c1Cc1cc(O)c(O)c(Br)c1Br the IC50 was over 10 mg/L.
In the case of OCCc1cc(O)c(O)c(Br)c1Br, the IC50 is reported as 19.4 µM.
